Source: PubChem (several laboratories)
PREPL inhibitor = inhibits the human prolyl oligopeptidase-like enzyme. 0.68% of 320,000 active. Q4J6C6. inhibition, % at 5.96 µM. recombinant PREPL, fluorescence polarization activity-based probe. AID 2751; in the data active means inhibition above about 43%
RBBP9 inh = human RBBP9 hydrolase inhibition | inhibition, % at 7.94 µM | recombinant RBBP9, FP-Rh probe fluorescence polarization | O75884 | 0.2% of 220,000 active;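 active means inhibition above the campaign mean of all tested compounds plus 3 SD, cut at about 14% in these data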
Target sequence (O75884 whole entry, looked up): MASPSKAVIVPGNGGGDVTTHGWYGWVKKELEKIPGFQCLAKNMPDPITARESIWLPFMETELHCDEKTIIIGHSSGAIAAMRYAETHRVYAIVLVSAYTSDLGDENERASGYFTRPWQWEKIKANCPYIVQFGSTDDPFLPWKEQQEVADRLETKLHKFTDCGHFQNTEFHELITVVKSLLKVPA
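Measured by – fluorescence polarization · Test system – RBBP9 protein · Input – 2.5 µM RBBP9 dispensing solution, before mixing · Measure – percent inhibition from mP, scaled between DMSO and no-protein wells · Benchmarks – DMSO-treated enzyme wells and wells lacking RBBP9 · Times – preincubation 30 min plus labeling 45 min at 25 °C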
ALR H2O2 inh = blocks human ALR sulfhydryl oxidase activity; P55789; purified ALR, DTT oxidation, H2O2 HRP-luminol luminescence; inhibition, % (concentration not given with the values); 3.8% of 290,000 active; AID 485317;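 active means mean replicate inhibition above about 79%, with every replicate also reaching it, limit read from the data; inconclusive means only one of the two criteria met; inactive means mean below limit and not every replicate reaching it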
Target sequence (P55789 whole entry, looked up): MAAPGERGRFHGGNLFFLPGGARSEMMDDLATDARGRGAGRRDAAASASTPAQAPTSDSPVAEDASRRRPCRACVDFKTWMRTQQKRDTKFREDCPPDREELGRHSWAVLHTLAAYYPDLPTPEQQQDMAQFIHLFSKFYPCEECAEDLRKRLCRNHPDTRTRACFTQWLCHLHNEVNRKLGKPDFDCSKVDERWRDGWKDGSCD
SUMO HTRF inh = blocks human SUMOylation mediated by UBC9. 0.36% of 290,000 active. HTRF SUMOylation assay, SAE1/SAE2 + UBC9, in vitro. inhibition, % at 35 µM; in the data active means inhibition above about 50%, passing the limit was not always enough; inconclusive means no clear call, values can overlap the other calls
Target sequence (P63279 whole entry, looked up): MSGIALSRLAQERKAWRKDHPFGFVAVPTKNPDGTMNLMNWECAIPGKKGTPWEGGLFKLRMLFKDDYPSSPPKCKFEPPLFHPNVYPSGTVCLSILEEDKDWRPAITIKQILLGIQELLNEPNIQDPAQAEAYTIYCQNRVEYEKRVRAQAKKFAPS
UBC13 inh = blocks human UBC13 polyubiquitin chain formation. TR-FRET. inhibition, % at 20 µM. 0.47% of 330,000 active. AID 485273; in the data active means inhibition above about 45%, passing the limit was not always enough; inconclusive means no clear call, values can overlap the other calls
Rin1-Abl PPI inh = human Rin1-Abl interaction inhibition | P00519+Q13671 | TR-FRET Rin1/Abl binding, biochemical | inhibition, % at 7.35 µM | 0.4% of 360,000 active | AID 588664; in the data active means inhibition above about 5%, passing the limit was not always enough
Hits are given with their value; n = inactive; u = inconclusive; x = no result shown; ! = a repeat was not active. In the library only some 4.3% were active in any assay of this set; here they are far more common.

SMILES	PREPL inhibitor	RBBP9 inh	ALR H2O2 inh	SUMO HTRF inh	UBC13 inh	Rin1-Abl PPI inh
CCc1nc(SCc2ccc(F)cc2)[nH]c(=O)c1C#N	n	n	98	n	n	n
O=C(COC(=O)C12CC3CC(CC(Br)(C3)C1)C2)Nc1cccnc1Cl	n	n	n	n	n	n
CC(CCC(C)C(C)(C)C)[C@@H]1CC[C@H]2C3C[C@H](OS(O)(=S)=S)[C@H]4C[C@H](OS(O)(=S)=S)[C@@H](OS(O)(=S)=S)C[C@]4(C)[C@H]3CC[C@]12C (some centres undefined) (tested in a mixture with another compound)	46.3!	x	98.1	x	n	n
Cc1ccc(O)c(C2=NCCNC(C(F)(F)C(F)F)=C2)c1	n	n	99	n	n	n
COc1ccc(C(=O)Nc2ccc(C(=O)NCCc3ccc(OC)c(OC)c3)cc2)cc1	n	n	n	60	n	n
CCn1c(SCC(=O)NCc2ccco2)nc2ccccc2c1=O	n	n	n	n	n	n
Fc1cccc(Cl)c1CNc1ccc(N2CCCC2)cc1	n	n	99	n	n	n
CC(O)Cn1c(N2CCCC2)nc2c1c(=O)[nH]c(=O)n2C (centres undefined)	n	x	n	n	n	n
COc1cc(/C=N/NC(=O)c2ccc(CSc3nncn3C)cc2)cc(OC)c1O	n	n	100	n	n	n
O=C(O)CCN1Cc2ccccc2C1=O	n	n	n	n	n	n
CC1(C(=O)Nc2cccc3ccccc23)CCN1C(=O)Cc1ccccc1Cl (centres undefined)	x	x	x	x	x	n
CC(C)N1C(=O)CC(Nc2ccc(N3CCOCC3)cc2)C1=O (centres undefined)	n	n	99.2	n	n	n
CNc1nn(-c2cccc(Cl)c2)nc1N	n	n	99	n	n	n
Cc1nnc(SCc2cccc([N+](=O)[O-])c2)[nH]c1=O	n	n	99	n	n	n
Cc1ccsc1C(=O)OC(C)C(=O)Nc1ccc(Cl)cn1 (centres undefined)	n	x	n	x	n	n
NC(c1csc(Nc2ccccn2)n1)c1ccccc1Cl (centres undefined)	x	x	x	x	x	n
CCN(CC)CCCn1c2c(c(SCC(=O)N3CCc4ccccc43)nc1=O)CCC2	n	x	n	x	n	n
Cc1oc(-c2ccccc2)nc1CS(=O)CC(=O)O (centres undefined)	n	n	x	n	n	n
Cc1c(N)cccc1[N+](=O)[O-]	n	x	n	x	n	n
Cc1cc2nc(-c3ccc(Cl)cc3)c(CC(C)(C)C)n2c(C)c1Br	x	x	x	x	x	n
COc1ccc(S(=O)(=O)Nc2c(C(=O)O)[nH]c3ccc(OC)cc23)cc1	n	x	98	n	n	n
CCN(CCCNC(=O)CN(C)S(=O)(=O)c1cccc2nsnc12)c1cccc(C)c1	n	n	99	n	n	n
CSC(=NS(=O)(=O)c1ccccc1)NNC(=O)c1c(-c2c(Cl)cccc2Cl)noc1C	x	x	x	x	x	n
CCOC(=O)C1(C)C=C(Nc2ccc(O)cc2)C(=O)N1c1ccc(O)cc1 (centres undefined)	n	n	100	n	n	n
COc1cccc(/C=N/NC(=O)c2cccs2)c1	n	n	n	n	n	n
SMILES	PREPL inhibitor	RBBP9 inh	ALR H2O2 inh	SUMO HTRF inh	UBC13 inh	Rin1-Abl PPI inh
COc1cccc(N2CCN(C(=O)c3cc(C)oc3C)CC2)c1	n	x	90	x	n	n
COc1cccc(/C=N/NC(=O)Cn2nc(C)c([N+](=O)[O-])c2C)c1O	n	n	88	n	n	n
O=C(CN1CCN(c2ccc(O)cc2)CC1)N1CCc2ccccc21	n	x	80	n	n	n
N#CC1=C(N)Oc2cc(N)ccc2C1C1CC=CCC1 (centres undefined)	n	n	93	n	n	n
O=C(CCS(=O)(=O)Cc1ccccc1)N1CCN(c2ccccc2)CC1	n	n	99	n	n	n
COc1ccccc1CNC(=O)c1ccc2nc(N3CCOCC3)sc2c1	n	x	x	n	n	n
CC(=O)Nc1ccc(NC(=O)CSC2=NCCS2)cc1	x	n	x	n	x	n
COc1ccc(/C=C2\Oc3cc(OCC(=O)N4CCC(C(=O)O)CC4)ccc3C2=O)c(OC)c1	n	x	x	n	n	n
COc1cc(/C=N/NC(N)=S)ccc1OC(=O)c1ccc(C)cc1	n	n	n	n	n	n
Cc1cccc(-n2c(-c3ccco3)n[nH]c2=S)c1	n	n	86	n	n	n
Cc1ccc(-c2csc(Nc3ccccc3)[n+]2CCc2ccccc2)cc1	n	n	n	n	n	n
O=C1CCCCN1CCC(=O)N1CCCC(Nc2ccc(F)c(F)c2)C1 (centres undefined)	n	x	n	n	n	n
Cc1nn2c(-c3cccc(NC(=O)CSc4nc5ccccc5o4)c3)nnc2c2ccccc12	n	n	98.7	n	n	n
OC1CC2CCC(C1)N2CCCN1c2ccccc2Sc2ccc(Cl)cc21 (centres undefined)	x	x	x	x	x	n
COc1cccc2c(Nc3ccccc3C)cc(C)nc12	n	x	n	n	n	n
CC(=O)/C=C/c1ccc2ccccc2n1	n	n	98	n	n	n
CCN(CCCNC(=O)CN(C)S(=O)(=O)c1ccc2c(c1)CCC(=O)N2)c1cccc(C)c1	n	n	96	n	n	n
COc1cc(NS(=O)(=O)c2ccc(NC(=O)COc3ccc(C)cc3C)cc2)nc(OC)n1	n	n	x	n	n	n
COc1cc(-c2nc3ccccn3c2/N=C/c2ccccc2)ccc1O	n	n	84	n	n	n
COc1ccc(/C=N/NC(=O)c2cc[n+]([O-])cc2)cc1O	n	x	99	n	n	n
CS(=O)(=O)N(CC(=O)NCc1ccccc1)Cc1ccc(Cl)cc1	n	n	x	n	n	n
CCOC(=O)/C(C#N)=C/c1cc2ccc(C)cc2nc1Cl	n	n	96.2	n	n	n
O=C(NC1=C(Nc2ccc(Cl)cc2)C(=O)c2ccccc2C1=O)c1ccccc1	n	n	n	n	n	n
Nc1ccc(-c2ccc(N)c(C(=O)O)c2)cc1C(=O)O	n	n	82.8	n	n	n
COc1ccc(CNC(=O)CCNS(=O)(=O)c2ccc(NC(C)=O)cc2)cc1OC	n	x	x	x	n	n
c1ccc(Nc2nc(N3CCCC3)nc(N3CCCC3)n2)cc1	n	n	n	n	n	n
Cc1ccc(-c2nc(-c3ccc(Cl)cc3)sc2CC(=O)O)c(C)c1	n	n	99	n	n	n
CCN(CC(=O)Nc1c(F)cccc1F)C(=O)CCN1C(=O)C2CC=CCC2C1=O (centres undefined)	n	x	n	x	n	n
O=C1C(Cl)=C(NC(=O)c2ccccc2)C(=O)C(Cl)=C1NC(=O)c1ccccc1	n	x	x	51	n	n
